pIC50: −log10 of the molar value. The source made the active and inactive calls. The calls are words filed in the database; no cut-off is given here.
How the values were obtained:
[1] = molecular target: T1, Cytochrome P450 1A2 (Homo sapiens, UniProt P05177); experiment: Inhibition of CYP1A2 (unknown origin); format: ADME
T1 sequence (P05177 whole entry): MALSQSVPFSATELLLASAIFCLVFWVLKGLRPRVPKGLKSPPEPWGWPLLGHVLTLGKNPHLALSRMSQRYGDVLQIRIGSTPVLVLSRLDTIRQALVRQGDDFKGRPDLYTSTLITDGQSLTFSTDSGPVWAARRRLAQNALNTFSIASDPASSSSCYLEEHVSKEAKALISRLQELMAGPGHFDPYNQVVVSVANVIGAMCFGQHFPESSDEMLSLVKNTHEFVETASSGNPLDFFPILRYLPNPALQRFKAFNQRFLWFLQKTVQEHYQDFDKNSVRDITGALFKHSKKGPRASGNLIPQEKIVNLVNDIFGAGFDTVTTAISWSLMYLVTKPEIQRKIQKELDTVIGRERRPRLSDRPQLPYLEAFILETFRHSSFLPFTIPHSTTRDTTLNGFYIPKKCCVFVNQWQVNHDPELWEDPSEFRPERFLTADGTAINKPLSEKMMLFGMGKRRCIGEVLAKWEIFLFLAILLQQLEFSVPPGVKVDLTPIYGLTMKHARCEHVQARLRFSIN

[2] = molecular target: Sodium channel protein type 5 subunit alpha (Homo sapiens, UniProt Q14524); experiment: Inhibition of Nav1.5 (unknown origin)
[3] = AUC in NMRI mouse plasma at 5 to 20 mg/kg, po by LC/MS/MS analysis; format: ADME, organism-based; set-up: route po; settings: in vivo, dose 5-20 mg/kg
How it was run: (§1)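 Compound given orally as its tartrate salt at 20 mg/kg in mouse, 10 mg/kg in rat and 5 mg/kg in minipig.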

[4] = Half life in Gottigen pig plasma by LC/MS/MS analysis; format: ADME, Sus scrofa
How it was run: (§2)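 Compound dosed as the tartrate salt. Oral doses were 20 mg/kg in mouse, 10 mg/kg in rat and 5 mg/kg in minipig.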

[5] = Genotoxicity in Salmonella typhimurium by Ames test; format: toxicity; settings: salmonella enterica subsp. enterica serovar typhimurium
How it was run: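 Bacterial reverse mutation assay in two strains, Salmonella typhimurium and Escherichia coli, scoring reverse mutations.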

[6] = molecular target: Histone deacetylase 4 (Homo sapiens) (UniProt P56524); experiment: Inhibition of human HDAC4 at 5 uM
[7] = AUC in Gottigen pig plasma 5 to 20 mg/kg, po by LC/MS/MS analysis; format: ADME, organism-based, Sus scrofa; set-up: route po; settings: dose 5-20 mg/kg; how it was run: as §1
[8] = Half life in Wistar rat plasma at 10 mg/kg, po or 2 mg/kg,iv by LC/MS/MS analysis; format: ADME, organism-based; how it was run: as §2
[9] = Permeability of the compound in porcine brain endothelial cells by BBB assay; format: ADME, cell-based, Sus scrofa, Endothelial cell; settings: pig; read-out: permeability
[10] = Half life in NMRI mouse plasma at 20 mg/kg, po or 2 mg/kg, iv by LC/MS/MS analysis; format: ADME, organism-based; how it was run: as §2
[11] = molecular target: Histone deacetylase 3 (Homo sapiens, UniProt O15379); experiment: Inhibition of human HDAC3 expressed in baculovirus infected insect cells using FLUOR DE LYS-SIRT1 as fluorogenic substrate preincubated for 10 mins followed by substrate addition and measured after 1 hr by spectrophotometer based analysis
[12] = molecular target: Histone deacetylase 5 (Homo sapiens) (UniProt Q9UQL6); experiment: Inhibition of human HDAC5 at 5 uM
[13] = molecular target: T2, Protein deacetylase HDAC6 (Homo sapiens, UniProt Q9UBN7); experiment: Inhibition of human HDAC6
T2 sequence (Q9UBN7 whole entry): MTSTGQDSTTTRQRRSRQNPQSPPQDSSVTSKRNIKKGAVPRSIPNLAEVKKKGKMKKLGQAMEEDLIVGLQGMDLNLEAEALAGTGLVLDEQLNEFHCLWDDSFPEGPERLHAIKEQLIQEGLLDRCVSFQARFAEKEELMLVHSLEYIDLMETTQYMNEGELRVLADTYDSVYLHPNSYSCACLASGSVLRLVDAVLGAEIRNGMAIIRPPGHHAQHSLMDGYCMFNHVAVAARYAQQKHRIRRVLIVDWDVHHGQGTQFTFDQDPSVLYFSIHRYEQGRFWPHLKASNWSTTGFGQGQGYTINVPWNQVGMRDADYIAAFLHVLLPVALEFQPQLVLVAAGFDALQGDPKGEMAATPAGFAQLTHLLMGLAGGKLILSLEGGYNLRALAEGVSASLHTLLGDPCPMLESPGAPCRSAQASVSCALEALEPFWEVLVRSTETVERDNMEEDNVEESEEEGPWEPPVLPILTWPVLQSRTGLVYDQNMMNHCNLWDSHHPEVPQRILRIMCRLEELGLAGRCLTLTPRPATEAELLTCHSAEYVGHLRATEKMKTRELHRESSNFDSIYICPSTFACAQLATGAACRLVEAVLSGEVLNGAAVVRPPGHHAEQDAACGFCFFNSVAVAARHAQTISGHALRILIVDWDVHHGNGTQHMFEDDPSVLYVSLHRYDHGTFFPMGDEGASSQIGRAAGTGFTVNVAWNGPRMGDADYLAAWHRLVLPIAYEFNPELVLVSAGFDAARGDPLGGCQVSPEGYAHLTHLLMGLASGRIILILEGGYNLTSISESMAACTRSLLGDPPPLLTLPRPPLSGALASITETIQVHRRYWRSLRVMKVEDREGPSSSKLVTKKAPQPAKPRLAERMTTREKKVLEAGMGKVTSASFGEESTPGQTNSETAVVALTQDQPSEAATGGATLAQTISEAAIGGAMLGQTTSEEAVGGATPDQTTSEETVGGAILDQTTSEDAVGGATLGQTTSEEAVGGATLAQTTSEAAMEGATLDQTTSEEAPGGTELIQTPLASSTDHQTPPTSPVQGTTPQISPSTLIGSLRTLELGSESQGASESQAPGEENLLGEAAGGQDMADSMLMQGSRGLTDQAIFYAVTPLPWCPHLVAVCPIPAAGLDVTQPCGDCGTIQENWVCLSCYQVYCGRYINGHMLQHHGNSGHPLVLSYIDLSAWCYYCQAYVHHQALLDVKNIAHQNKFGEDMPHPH

[14] = molecular target: T3, Voltage-gated inwardly rectifying potassium channel KCNH2 (Homo sapiens, UniProt Q12809); experiment: Inhibition of hERG potassium channel incubated for 4 hrs by fluorescence polarization assay; format: toxicity
[15] = molecular target: Cytochrome P450 2D6 (Homo sapiens, UniProt P10635); experiment: Inhibition of CYP2D6 (unknown origin); format: ADME
[16] = molecular target: Histone deacetylase 1 (Homo sapiens, UniProt Q13547); experiment: Inhibition of human recombinant his tagged HDAC1 expressed in baculovirus expression system using FLUOR DE LYS-SIRT1 as fluorogenic substrate preincubated for 10 mins followed by substrate addition and measured after 1 hr by spectrophotometer based analysis
[17] = molecular target: Cytochrome P450 3A4 (Homo sapiens, UniProt P08684); experiment: Inhibition of CYP3A4 (unknown origin); format: ADME
[18] = molecular target: Cytochrome P450 2C9 (Homo sapiens, UniProt P11712); experiment: Inhibition of CYP2C9 (unknown origin); format: ADME
[19] = Clearance in Gottigen pig plasma by LC/MS/MS analysis; format: ADME, Sus scrofa; how it was run: as §2
[20] = molecular target: T3, Voltage-gated inwardly rectifying potassium channel KCNH2; experiment: Inhibition of hERG by patch clamp assay; format: toxicity

T3 sequence (Q12809 whole entry): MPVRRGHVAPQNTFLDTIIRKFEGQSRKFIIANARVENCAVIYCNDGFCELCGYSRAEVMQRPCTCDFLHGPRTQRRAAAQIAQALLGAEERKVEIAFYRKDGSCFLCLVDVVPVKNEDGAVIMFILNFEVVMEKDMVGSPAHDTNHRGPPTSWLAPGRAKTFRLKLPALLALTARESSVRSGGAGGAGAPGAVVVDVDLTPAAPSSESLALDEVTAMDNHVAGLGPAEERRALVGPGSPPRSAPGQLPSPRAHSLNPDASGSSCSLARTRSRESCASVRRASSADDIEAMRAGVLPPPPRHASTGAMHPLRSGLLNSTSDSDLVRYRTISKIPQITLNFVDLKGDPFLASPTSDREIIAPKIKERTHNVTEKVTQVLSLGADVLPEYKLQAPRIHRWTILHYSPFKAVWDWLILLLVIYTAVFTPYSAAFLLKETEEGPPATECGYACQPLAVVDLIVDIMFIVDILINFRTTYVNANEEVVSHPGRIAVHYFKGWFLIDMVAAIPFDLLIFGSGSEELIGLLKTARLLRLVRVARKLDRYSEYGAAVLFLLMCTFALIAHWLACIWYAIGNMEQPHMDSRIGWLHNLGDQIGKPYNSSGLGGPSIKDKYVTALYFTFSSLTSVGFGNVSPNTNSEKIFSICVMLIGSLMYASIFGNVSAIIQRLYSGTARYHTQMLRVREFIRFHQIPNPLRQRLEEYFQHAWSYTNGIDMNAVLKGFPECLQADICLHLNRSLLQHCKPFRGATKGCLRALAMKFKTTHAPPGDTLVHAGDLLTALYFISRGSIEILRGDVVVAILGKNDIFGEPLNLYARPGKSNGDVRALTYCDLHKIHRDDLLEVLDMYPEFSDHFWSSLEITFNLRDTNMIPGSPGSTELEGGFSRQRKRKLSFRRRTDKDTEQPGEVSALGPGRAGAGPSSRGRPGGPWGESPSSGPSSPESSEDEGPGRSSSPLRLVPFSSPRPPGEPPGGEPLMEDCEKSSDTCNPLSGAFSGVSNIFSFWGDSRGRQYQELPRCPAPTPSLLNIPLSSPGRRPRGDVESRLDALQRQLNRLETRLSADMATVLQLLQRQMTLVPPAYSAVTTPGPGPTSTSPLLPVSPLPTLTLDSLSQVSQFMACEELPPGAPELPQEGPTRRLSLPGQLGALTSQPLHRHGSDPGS
Sequence of Histone deacetylase 1 (Q13547 whole entry): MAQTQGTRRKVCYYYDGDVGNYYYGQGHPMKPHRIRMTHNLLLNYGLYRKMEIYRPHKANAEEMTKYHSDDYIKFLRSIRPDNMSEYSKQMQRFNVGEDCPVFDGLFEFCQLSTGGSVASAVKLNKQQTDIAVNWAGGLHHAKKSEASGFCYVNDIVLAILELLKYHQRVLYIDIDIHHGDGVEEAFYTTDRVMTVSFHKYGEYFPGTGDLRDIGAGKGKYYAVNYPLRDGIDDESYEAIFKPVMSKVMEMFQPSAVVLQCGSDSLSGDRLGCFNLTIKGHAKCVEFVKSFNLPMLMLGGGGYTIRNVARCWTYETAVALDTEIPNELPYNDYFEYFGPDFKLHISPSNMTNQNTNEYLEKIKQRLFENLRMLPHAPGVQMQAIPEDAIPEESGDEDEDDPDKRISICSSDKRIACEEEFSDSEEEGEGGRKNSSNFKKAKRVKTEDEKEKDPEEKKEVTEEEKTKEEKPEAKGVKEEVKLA
Sequence of Sodium channel protein type 5 subunit alpha (Q14524 whole entry): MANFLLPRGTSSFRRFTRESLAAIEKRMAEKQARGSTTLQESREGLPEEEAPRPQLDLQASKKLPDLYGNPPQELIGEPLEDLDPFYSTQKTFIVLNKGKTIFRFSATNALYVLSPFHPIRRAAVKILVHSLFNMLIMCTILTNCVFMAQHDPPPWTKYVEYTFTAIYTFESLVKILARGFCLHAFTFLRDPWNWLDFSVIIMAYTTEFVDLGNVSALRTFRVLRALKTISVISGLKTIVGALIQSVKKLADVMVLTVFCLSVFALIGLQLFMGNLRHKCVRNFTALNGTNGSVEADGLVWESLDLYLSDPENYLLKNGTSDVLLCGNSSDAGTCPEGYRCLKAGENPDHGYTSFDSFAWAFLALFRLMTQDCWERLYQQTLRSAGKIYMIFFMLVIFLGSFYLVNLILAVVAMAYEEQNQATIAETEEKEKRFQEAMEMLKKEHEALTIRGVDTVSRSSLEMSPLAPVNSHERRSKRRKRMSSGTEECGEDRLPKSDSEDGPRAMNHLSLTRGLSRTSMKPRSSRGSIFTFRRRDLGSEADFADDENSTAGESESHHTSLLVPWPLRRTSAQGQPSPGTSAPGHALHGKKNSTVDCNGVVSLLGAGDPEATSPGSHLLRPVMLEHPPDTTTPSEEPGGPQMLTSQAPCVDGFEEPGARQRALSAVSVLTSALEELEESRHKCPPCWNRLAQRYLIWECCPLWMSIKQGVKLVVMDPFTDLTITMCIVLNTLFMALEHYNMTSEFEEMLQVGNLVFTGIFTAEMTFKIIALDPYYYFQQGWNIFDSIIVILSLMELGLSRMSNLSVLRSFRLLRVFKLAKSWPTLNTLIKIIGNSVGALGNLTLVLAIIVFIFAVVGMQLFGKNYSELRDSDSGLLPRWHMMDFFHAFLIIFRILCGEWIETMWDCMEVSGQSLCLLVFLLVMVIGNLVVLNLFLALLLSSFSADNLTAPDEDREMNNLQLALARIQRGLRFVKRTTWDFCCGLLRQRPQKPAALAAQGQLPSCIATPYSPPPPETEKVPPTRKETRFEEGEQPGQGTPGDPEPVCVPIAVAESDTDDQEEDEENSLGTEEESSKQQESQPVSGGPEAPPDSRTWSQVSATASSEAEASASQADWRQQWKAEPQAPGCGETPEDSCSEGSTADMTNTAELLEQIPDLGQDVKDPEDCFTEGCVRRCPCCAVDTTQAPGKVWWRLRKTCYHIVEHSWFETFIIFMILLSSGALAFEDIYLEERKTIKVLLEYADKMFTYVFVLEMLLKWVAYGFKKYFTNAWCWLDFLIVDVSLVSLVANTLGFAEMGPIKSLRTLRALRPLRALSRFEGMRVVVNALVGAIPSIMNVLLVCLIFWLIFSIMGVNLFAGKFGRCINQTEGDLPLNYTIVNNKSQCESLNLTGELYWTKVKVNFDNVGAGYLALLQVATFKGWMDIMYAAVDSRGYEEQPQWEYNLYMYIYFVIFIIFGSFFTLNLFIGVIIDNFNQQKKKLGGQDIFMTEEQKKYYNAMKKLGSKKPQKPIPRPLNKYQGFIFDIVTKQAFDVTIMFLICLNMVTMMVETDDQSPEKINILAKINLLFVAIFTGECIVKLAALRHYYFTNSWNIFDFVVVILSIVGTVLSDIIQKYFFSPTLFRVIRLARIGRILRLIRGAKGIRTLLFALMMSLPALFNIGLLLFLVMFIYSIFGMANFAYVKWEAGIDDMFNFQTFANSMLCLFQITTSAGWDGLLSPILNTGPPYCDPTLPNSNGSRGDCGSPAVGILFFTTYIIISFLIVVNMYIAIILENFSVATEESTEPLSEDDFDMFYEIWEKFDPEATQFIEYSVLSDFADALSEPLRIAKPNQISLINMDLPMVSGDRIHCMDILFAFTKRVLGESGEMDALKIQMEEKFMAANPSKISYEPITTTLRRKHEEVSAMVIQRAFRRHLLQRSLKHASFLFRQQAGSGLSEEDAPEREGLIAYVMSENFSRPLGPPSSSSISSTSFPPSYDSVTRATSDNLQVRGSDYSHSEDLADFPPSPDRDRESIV
Sequence of Histone deacetylase 4 (Homo sapiens) (P56524 whole entry): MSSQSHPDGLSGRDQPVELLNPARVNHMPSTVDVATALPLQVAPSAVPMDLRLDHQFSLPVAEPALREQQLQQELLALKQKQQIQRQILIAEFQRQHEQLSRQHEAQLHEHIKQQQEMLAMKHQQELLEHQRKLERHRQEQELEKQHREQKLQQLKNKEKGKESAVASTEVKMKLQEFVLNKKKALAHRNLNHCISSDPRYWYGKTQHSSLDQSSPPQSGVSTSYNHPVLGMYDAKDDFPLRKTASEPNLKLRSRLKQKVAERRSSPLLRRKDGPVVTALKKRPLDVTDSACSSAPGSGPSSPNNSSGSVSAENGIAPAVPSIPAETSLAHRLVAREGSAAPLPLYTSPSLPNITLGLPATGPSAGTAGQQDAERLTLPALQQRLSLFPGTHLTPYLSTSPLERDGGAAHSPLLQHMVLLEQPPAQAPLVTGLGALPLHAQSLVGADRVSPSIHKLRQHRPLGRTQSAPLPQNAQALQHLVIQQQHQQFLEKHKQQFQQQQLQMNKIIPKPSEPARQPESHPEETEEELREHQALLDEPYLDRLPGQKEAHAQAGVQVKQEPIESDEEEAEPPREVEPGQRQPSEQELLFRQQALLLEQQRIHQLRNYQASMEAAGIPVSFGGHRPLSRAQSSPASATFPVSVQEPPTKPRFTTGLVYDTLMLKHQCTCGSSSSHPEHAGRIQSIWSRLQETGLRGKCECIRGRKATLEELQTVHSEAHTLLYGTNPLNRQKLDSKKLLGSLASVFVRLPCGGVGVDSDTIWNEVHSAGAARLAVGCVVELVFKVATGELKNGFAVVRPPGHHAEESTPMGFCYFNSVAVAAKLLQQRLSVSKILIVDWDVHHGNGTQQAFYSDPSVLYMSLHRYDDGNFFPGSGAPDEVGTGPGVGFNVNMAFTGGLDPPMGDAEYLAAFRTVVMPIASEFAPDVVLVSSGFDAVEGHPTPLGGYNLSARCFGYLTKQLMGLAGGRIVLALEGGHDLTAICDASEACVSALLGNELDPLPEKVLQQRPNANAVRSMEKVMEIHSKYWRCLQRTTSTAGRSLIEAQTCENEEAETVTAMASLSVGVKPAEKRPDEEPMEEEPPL

pIC50 [1]: < 4.70
AUC [3]: 9.3 µM·h
half-life [4]: 222 min
inhibition [6]: inactive
AUC [7]: 2.6 µM·h
half-life [8]: 198 min
Papp [9]: 10.5 ×10⁻⁶ cm/s
half-life [10]: 198 min
pIC50 [11]: 8.96
inhibition [12]: inactive
pIC50 [13]: 6.75
pIC50 [15]: < 4.70
pIC50 [16]: 8.77
pIC50 [17]: < 4.70
pIC50 [18]: < 4.70
clearance [19]: 20 mL/min/kg
Compound: CCC(=O)CCCCC[C@H](NC(=O)C1CN(C)C1)c1ncc(-c2cc3ccccc3nc2OC)o1
pIC50 [2]: < 4.80
Activity [5]: Non-Toxic
pIC50 [14]: 5.44
pIC50 [20]: 5.00

Source: ChEMBL document CHEMBL5247577, “Improved Selective Class I HDAC and Novel Selective HDAC3 Inhibitors: Beyond Hydroxamic Acids and Benzamides” (ACS Med Chem Lett, 2019)
